Experiments:
[1] = test system: primary rat cortical neurons; test: 3-NP-induced neurotoxicity, cell survival by counting Hoechst-stained nuclei; format: cell-based; conditions: for Cell Survival (%): 0.5 mM for 24 h prior to 2.5 mM 3-NP for 24 h, Hoechst, % of control; for viability of cultured cortical neurons exposed to 3-NP: then 2.5 mM 3-NP 24 h
Procedure, shortened: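 E18 Sprague-Dawley rat cortical neurons (DIV 7–9) were pretreated with test compound for 24 h, then given 2.5 mM 3-NP for 24 h. Cells were fixed in 4% paraformaldehyde and stained with Hoechst 33342 (1:1000 in PBS, 5–15 min). Nuclei with normal morphology were counted. Survival (%) = mean surviving cells ÷ concurrent control × 100%.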

[2] = test system: primary rat cortical neurons; test: 3-NP-induced cellular ROS, CellROX fluorescence; format: cell-based; conditions: for ROS level compared with 3-NP-vehicle-treated group: 0.5 mM for 24 h prior to 2.5 mM 3-NP, LiCl p < 0.001, SB p < 0.01, LiBen p < 0.0001
Procedure, shortened: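 Primary cortical cultures came from E18 Sprague-Dawley rat cortex and were used at DIV 7–9 (neuron-enriched). Cultures were pretreated with test compound (0, 0.5, 1 or 3 mM) for 24 h, then exposed to 2.5 mM 3-NP for another 24 h. CellROX Green reagent was added, cells were washed with PBS, and ROS were quantified as fluorescence (Ex 485/Em 520 nm), with confocal imaging.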

[3] = test system: rat primary cortical neurons; test: Mitochondrial respiration, Seahorse XF Cell Mito Stress Test; format: cell-based; conditions: 3 mM
Procedure, shortened: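 Rat primary cortical neurons on XF96 plates were pretreated with test compound (3 mM) for 24 h. They were then moved to XF assay medium for 1 h at 37 °C without CO2. Oxygen consumption rate was recorded on an XF96 analyser with serial oligomycin, FCCP and rotenone/antimycin A injections. Basal respiration, ATP production, proton leak and spare capacity were derived; mean ± SD, N=3.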

[4] = test system: rat primary cortical neurons; test: Aβ25-35-induced cytotoxicity, cell survival with or without MK-801; format: cell-based; conditions: for cell survival rate: 10 μM Aβ25-35 for 2 days, then 1 mM for 4 days; for protective effect against Aβ25-35 in the presence vs absence of MK-801: MK-801 10 μM, SB 1 mM, LiBen 0.5 and 1 mM
[5] = test system: rat primary cortical neurons; test: Neurogenesis, BrdU/NeuN immunostaining after Aβ25-35; format: cell-based; conditions: p < 0.0001
Procedure, shortened: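 Aβ25-35 was pre-aggregated at 37 °C for 24 h and applied to E18 rat cortical cultures on coverslips for 2 days. Medium was then replaced with BrdU labelling solution plus test compound for 4 days at 37 °C. Cells were fixed in PFA, blocked in 2% BSA, permeabilised with 0.03% Triton X-100 and treated with 2 N HCl. They were stained for BrdU (1:250), NeuN (1:300) and Hoechst. Triple-positive cells were expressed as % of untreated control; mean ± SD, N=3, one-way ANOVA with Student-Newman-Keuls.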

[6] = test system: rat primary cortical neuronal culture; test: Oxygen glucose deprivation; format: cell-based
Procedure, shortened: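 For OGD, rat cortical cultures were rinsed into glucose- and pyruvate-free Neurobasal-A and held 1 h at 37 °C/5% CO2. They were then kept under 95% N2/5% CO2 (about 1.0% O2) for 4 h. Test compound was present either for the whole 53 h (0–5 mM) or only for 48 h post-OGD (0–3 mM). Viability was measured by MTT as % of the normoxic untreated control.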

[7] = Pharmacokinetics of lithium in rat plasma after single oral dose; format: in vivo; conditions: same molarity
Procedure, shortened: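 Male Sprague-Dawley rats (240–260 g, n=6/group) were fasted overnight and given a single gavage dose in PBS. Doses were test compound 255.3 mg/kg or sodium benzoate 287.9 mg/kg plus Li2CO3 74.2 mg/kg (equimolar). Jugular blood was drawn from 0 to 24 h into heparinised tubes, and plasma was separated at 2500×g for 15 min at 4 °C. Plasma was digested overnight in 2–5% nitric acid, filtered, and lithium measured by ICP-MS; concentration-time plots were used; mean ± SD.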

[8] = test system: APP/PS1 mice; test: Prepulse inhibition, sensorimotor gating; format: in vivo, mouse
Procedure, shortened: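 In APP/PS1 mice and WT littermates, test compound in 0.9% saline was given i.p. once daily from 5 months of age. The dose was 256 mg/kg/day for 5 months, then lowered to 200 mg/kg/day. Saline-vehicle groups served as controls. Behavioural testing took place at 5 (pre-dose), 7, 10 and 13 months of age.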

[9] = test system: APP/PS1 mice; test: Amyloid plaque number in brain, Congo red staining; format: in vivo, mouse; conditions: APP/PS1 mice at 16 months of age, AD/LiBen vs AD/Veh; p < 0.05
[10] = test system: WT mice; test: Chronic administration safety observations in WT mice; format: in vivo, mouse
Procedure, shortened: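 Wild-type littermates dosed i.p. once daily from 5 months of age for 8 months with test compound in 0.9% saline (n = 27) or saline vehicle (n = 23). Dose 256 mg/kg/day for 5 months, then 200 mg/kg/day. Barnes maze at 5, 7, 10 and 13 months, scored as probe-trial target-quadrant time over total exploring time. Body weight and survival followed to 16 months.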

[11] = US FDA and JECFA of WHO; cited from earlier work
[12] = 24 h, compared with SB or LiCl treatment

O=C(O)CC[N+](=O)[O-] [3-NP, 3-nitropropionic acid, reference compound]
neuronal cell death ([1]; 3-NP 2.5 mM alone): ~50%
ROS level (fluorescent intensity) increase compared to control ([2]; 3-NP 2.5 mM, 24 h, p < 0.05): 57.5%

[Cl-].[Li+] [LiCl, lithium chloride, reference compound]
Cell Survival (%) [1]: 61.5%
ROS level compared with 3-NP-vehicle-treated group [2]: significant decreases
spare respiratory capacity ([3]; 24 h pre-treatment): less effective than LiBen
cell survival rate [4]: 74.0%

O=C([O-])c1ccccc1.[Li+] [LiBen, lithium benzoate]
Cell Survival (%) [1]: 79.0%
viability of cultured cortical neurons exposed to 3-NP ([1]; LiBen 1 mM 24 h, p < 0.005 vs 3-NP alone): significantly increase
viability of cultured cortical neurons exposed to 3-NP ([1]; LiBen 3 mM 24 h, p < 0.001 vs 3-NP alone): significantly increase
viability of cultured cortical neurons in the absence of 3-NP ([1]; LiBen 1 or 3 mM, no 3-NP): the difference was not revealed
ROS level compared with 3-NP-vehicle-treated group [2]: much more significant
ATP production [3, 12]: more reduction
proton leak [3, 12]: more reduction
spare respiratory capacity ([3]; 24 h pre-treatment): increasing tendency
basal oxygen consumption rate ([3]; 24 h pre-treatment, did not reach the significant level): reduced more basal oxygen consumption rate than the other treatment groups
cell survival rate [4]: 85.1%
protective effect against Aβ25-35 in the presence vs absence of MK-801 [4]: no differences were observed
neurogenesis (BrdU+/NeuN+ cells) vs corresponding control ([5]; Aβ25-35 exposure, then 0.5 mM for 4 days): significantly improve neurogenesis
neurogenesis (BrdU+/NeuN+ cells) vs corresponding control ([5]; No Aβ25-35 exposure, 0.5 mM for 4 days): significantly improve neurogenesis
OGD-induced cell death / cell viability ([6]; 3 mM LiBen present for 53 hrs of the whole culture period): significantly recovered and comparable to the normoxia group
cell survival in normoxia group ([6]; 5 mM LiBen, 53 hrs): also reduced
neuroprotective property under OGD ([6]; 5 mM LiBen, 53 hrs): vanished
OGD-induced cell death ([6]; LiBen 0.3 to 3 mM added for 48 hrs post-OGD, vs 0 mM group): significantly alleviates OGD-induced cell death
AUC of lithium compared with the SB + Li2CO3 mixture group [7]: also higher
Cmax of lithium compared with the SB + Li2CO3 mixture group [7]: significantly higher
improvement of PPI deficit ([8]; APP/PS1 mice at 13 months of age): reached significant level
prepulse inhibition (PPI) ([8]; APP/PS1 mice, i.p. once daily from 5 months of age, tested at 7, 10, 13 months): normal PPI at all time points
decrease in number of plaques in cortex [9]: 21.8%
decrease in number of plaques in hippocampus [9]: 27.8%
body weight change during the experimental period ([10]; WT mice, chronic administration): without significant body weight change
survival ([10]; WT mice, chronic administration, termination time point of the experiment): at least 16 months
toxicity of chronic use ([10]; within the tested dose range (256, later 200 mg/kg/day i.p.)): did not display any toxicity

O=C([O-])c1ccccc1.[Na+] [SB, Sodium benzoate]
Cell Survival (%) [1]: 67.1%
ROS level compared with 3-NP-vehicle-treated group [2]: significant decreases
spare respiratory capacity ([3]; 24 h pre-treatment): less effective than LiBen
cell survival rate [4]: 70.7%
protective effect against Aβ25-35 in the presence vs absence of MK-801 [4]: blocked by MK-801
acceptable daily intake level [11]: 5 mg/kg body weight
